Results published in the array DNA melting data of Ke et al. (doi:10.1101/2024.01.08.574731).

Key:
[1] = melting temperature; fluorescence melt of hairpins on a sequencing array, two-state fit, raised by 9.35 °C to match UV melts; conditions: sodium 0.088 M
In short: (§1)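 Melting temperature and folding enthalpy were obtained by bootstrapped two-state fitting. Fits used Cy3 fluorescence of library hairpins with annealed Cy3 and quencher oligos on a sequenced MiSeq flow cell, imaged in 50 mM Na-HEPES pH 8.0, 25 mM NaCl in 2.5 °C steps up to 60 °C and normalised to pre-quench Cy3 and control constructs. Four replicates were combined by inverse-variance weighting, and fitted temperatures were raised by 9.35 °C to match UV melts.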

[2] = folding enthalpy; higher = less favourable; fluorescence melt of hairpins on a sequencing array, two-state fit; conditions: sodium 0.088 M
In short: as §1

| Sequence | Tm [1] [°C] | folding enthalpy [2] [kcal/mol] |
| --- | --- | --- |
| GTACCCGAAAGGGTGTAC ((((((....)))..))) | 40.3 | -10.1 |
| GTGAAAGGAAACTTCCAC (((.(((....))).))) | 27.8 | -16.3 |
| GTCATCGAAAGATGAC ((((((....)))))) | 66.2 | -31.2 |
| GATCAGTTATCTGATC ((((((....)))))) | 52.1 | -34.2 |
| GGGATCGGAAACGGTCTC (.((.((....)).)).) | 39.6 | -22.1 |
| CGCAAGCGGAAACGCGCG (((..(((....)))))) | 56.9 | -22 |
| GATCCACCTATGGATC ((((((....)))))) | 50.1 | -41.4 |
| GTCGTTCGAAAGAAGAC (((.(((....)))))) | 35.6 | -21.2 |
| CGTGCGGAAACGCACACG ((((((....)))..))) | 43.9 | -8.09 |
| GACGTCGGAAACAACGTC (((((.(....).))))) | 45.2 | -30.5 |
| GACCCAGGAAACTGAGTC (((.(((....))).))) | 37.9 | -30 |
| GGAGCAGCGAAAGCTTCC (((..(((....)))))) | 30.8 | -13.8 |
| CGAACGCGGAAACGCTCG (((..(((....)))))) | 40.5 | -17.2 |
| GTCTAGCGAAAGCTGGAC (((.(((....))).))) | 61.6 | -33.7 |
| GATCGGCCTTCCGATC ((((((....)))))) | 56.1 | -41.3 |
| GATCTTAGTGAAGATC ((((((....)))))) | 43.1 | -27.1 |
| GATCGGTCCCCCGATC ((((((....)))))) | 55.7 | -45 |
| GATCTAAAGTAGATC ((((((...)))))) | 37.1 | -22.2 |
| GCGGGCTCCGC ((((...)))) | 58.5 | -21.6 |
| GTGCTGGGAAACCAGTGC (..((((....))))..) | 47.5 | -27.9 |
| GCCCCGGGAAACCGAGGC (((.(((....))).))) | 54.1 | -29.5 |
| GTCACGGGAAACCACGAC (((..((....))..))) | 34.9 | -23.6 |
| GATCATAAGCATGATC ((((((....)))))) | 46.5 | -31.5 |
| GTTTTCGAAAGAAAAAC ((((((....))).))) | 39.2 | -15.8 |

| Sequence | Tm [1] [°C] | folding enthalpy [2] [kcal/mol] |
| --- | --- | --- |
| GATCTGCGACAGATC ((((((...)))))) | 47.3 | -26.2 |
| GATCCGCTTTCGGATC ((((((....)))))) | 57.8 | -40.4 |
| GATCCTAGGTAGGATC ((((((....)))))) | 52.9 | -38.7 |
| CGCCGCCGGAAACGGGCG (((..(((....)))))) | 51.9 | -16.5 |
| GACTCGCGAAAGCGGTC (((.(((....)))))) | 51.8 | -14.3 |
| CGAGCGGAAACGCACTCG ((((((....)))..))) | 37.6 | -15.8 |
| CGGTAGAAATACCG (((((....))))) | 48.6 | -28.2 |
| GAACCACGAAAGTGTTC (((.(((....)))))) | 43.9 | -13.8 |
| GCCCGAGGAAACCCAGGC (((.(.(....).).))) | 28.1 | -16.5 |
| GAGGTAGAAATACCTC ((((((....)))))) | 50.2 | -33.5 |
| GCGAGCGAAAGCTATCGC ((((((....)))..))) | 54.6 | -23.3 |
| GATCTGTTTGCAGATC ((((((....)))))) | 54.8 | -40.6 |
| CGCGCGGAAACGCACGCG ((((((....)))..))) | 57.1 | -22.1 |
| GTTTAGGGAAACCTAGAC ((.((((....)))).)) | 33 | -27.4 |
| GCGTTGTTACGC ((((....)))) | 54.3 | -23.2 |
| GATCTATCCTTAGATC ((((((....)))))) | 44.4 | -34.1 |
| GCACGGCGAAAGCAGGGC ((.(.((....)).).)) | 65.8 | -36 |
| GATGCTGGAAACAGCGTC ((.((((....)))).)) | 54.5 | -39.7 |
| GCCCCAACGAAAGTTGGC (((..(((....)))))) | 38.7 | -5.86 |
| GATTTCGCGAAAGCGATC (((..(((....)))))) | 17.8 | -5.88 |
| GGGGTCGGAAACGGTCCC (((..((....))..))) | 49.4 | -37.3 |
| GGCTTAGGAAACCAAGCC (((((.(....).))))) | 47.4 | -31.4 |
| GATCGGGTTTCCGATC ((((((....)))))) | 60.7 | -39.9 |
| GGCATGGAAACATGCC ((((((....)))))) | 67.3 | -34.9 |

| Sequence | Tm [1] [°C] | folding enthalpy [2] [kcal/mol] |
| --- | --- | --- |
| GCATACCGAAAGGTGTGC (((.(((....))).))) | 63.3 | -43.2 |
| GCCAACGGAAACGTTAGC ((.((((....)))).)) | 40 | -23.6 |
| GGGTATGGAAACATATCC ((.((((....)))).)) | 44.2 | -39.3 |
| GGTGGACCGAAAGGTACC (((..(((....)))))) | 45 | -13.4 |
| GATCACGAGGGTGATC ((((((....)))))) | 54.6 | -38.1 |
| GATCGGCTCCCCGATC ((((((....)))))) | 55.2 | -42.1 |
| GCAGCCGAAAGGCCCTGC ((((((....)))..))) | 34.8 | -12.5 |
| GCTGGGGCGAAAGCCAGC (((..(((....)))))) | 55.3 | -16.8 |
| GGACCTCGAAAGAGATCC (((.(((....))).))) | 46.7 | -30.6 |
| GGGGAACCGAAAGGTCCC (((..(((....)))))) | 55.6 | -17.3 |
| GATCGCACCCGCGATC ((((((....)))))) | 67.6 | -38.9 |
| GATGAACGAAAGTTTATC (((.(((....))).))) | 44.6 | -29.3 |
| GGATTTGGAAACAAACCC ((.((((....)))).)) | 35.6 | -30.1 |
| GACATAGGAAACTATGCC (.(((((....))))).) | 34.3 | -18.6 |
| GTGTATCGAAAGATCCAC (((.(((....))).))) | 41.2 | -33.5 |
| GTGTTCGGAAACGAATAC ((.((((....)))).)) | 49.2 | -31.7 |
| GTGTACCCGAAAGGGCAC (((..(((....)))))) | 48.3 | -20.6 |
| CGGACGGAAACGTTCCCG ((((((....)))..))) | 37.2 | -15.8 |
| GCGTCCGAAAGGACCGC ((((((....))).))) | 66.7 | -19.6 |
| GAATCCGAAAGGAGGTTC ((((((....)))..))) | 26.2 | -10.9 |
| GCCTGCGAAAGCATTGGC ((((((....)))..))) | 50.9 | -21.2 |
| GATCAACTCGTTGATC ((((((....)))))) | 57.5 | -42.6 |
| GTGGCGACGAAAGTCCAC (((..(((....)))))) | 42.8 | -17.3 |
| GCTGAGCGAAAGCTTGGC ((..(((....)))..)) | 55.4 | -20.9 |

| Sequence | Tm [1] [°C] | folding enthalpy [2] [kcal/mol] |
| --- | --- | --- |
| GATCTACCACTAGATC ((((((....)))))) | 39.7 | -30.6 |
| GCACGAGGAAACTCGCAC (..((((....))))..) | 25.5 | -8.67 |
| GCGGAAGGAAACTTTCGC (((.(((....))).))) | 53 | -36.1 |
| GACGACGAAAGTCCGTC ((((((....))).))) | 53.4 | -29.9 |
| GCGCCCACGAAAGTGCGC (((..(((....)))))) | 56 | -35.2 |
| CGCGGAGCTGTCCGCG ((((((....)))))) | 67.1 | -20.9 |
| GGACGCGAAAGCGTTCC ((((((....))).))) | 61.8 | -14.1 |
| GATCATGTCGATGATC ((((((....)))))) | 51 | -37.1 |
| GTAGGCGAAAGCCTTTAC ((((((....)))..))) | 24.7 | -8.65 |
| GCGTGACGAAAGTCCGC (((.(((....)))))) | 65 | -32.2 |
| GTATGAGGAAACTCATAC (((((((....))))))) | 54.6 | -36.9 |
| GATCAGTGTGCTGATC ((((((....)))))) | 56.6 | -52.8 |
| GATCCGGCACGGATC ((((((...)))))) | 69.2 | -36 |
| GCGATCATCGC ((((...)))) | 49.6 | -19.5 |
| GCCTTGCGAAAGCGATGC ((.(.((....)).).)) | 47.4 | -11.3 |
| GATCGAAGCTCGATC ((((((...)))))) | 49.9 | -36 |
| GACCGCGAAAGCGACGTC ((((((....)))..))) | 45.8 | -13.2 |
| GATGAACGAAAGTTGATC (((.(((....))).))) | 38.1 | -22.7 |
| GTACGAGGAAACTCGTAC (((((((....))))))) | 61.9 | -36.4 |
| GTATGCCGAAAGGCCTAC (((.(((....))).))) | 45.5 | -12.1 |
| GACGTAGGAAACTACGCC (.(((((....))))).) | 43.6 | -16.6 |
